How the values were obtained:
Lysyl oxidase homolog 2 [1] = target: T1, Lysyl oxidase homolog 2 (Homo sapiens, UniProt Q9Y4K0); assay: Inhibition of full length recombinant human LOXL2 expressed in CHO cells assessed as reduction in H2O2 production using DAP as substrate preincubated for 2 hrs followed by substrate addition measured every 2 minutes for 50 minutes by Amplex red dye based fluorescence assay
T1 sequence (Q9Y4K0 whole entry): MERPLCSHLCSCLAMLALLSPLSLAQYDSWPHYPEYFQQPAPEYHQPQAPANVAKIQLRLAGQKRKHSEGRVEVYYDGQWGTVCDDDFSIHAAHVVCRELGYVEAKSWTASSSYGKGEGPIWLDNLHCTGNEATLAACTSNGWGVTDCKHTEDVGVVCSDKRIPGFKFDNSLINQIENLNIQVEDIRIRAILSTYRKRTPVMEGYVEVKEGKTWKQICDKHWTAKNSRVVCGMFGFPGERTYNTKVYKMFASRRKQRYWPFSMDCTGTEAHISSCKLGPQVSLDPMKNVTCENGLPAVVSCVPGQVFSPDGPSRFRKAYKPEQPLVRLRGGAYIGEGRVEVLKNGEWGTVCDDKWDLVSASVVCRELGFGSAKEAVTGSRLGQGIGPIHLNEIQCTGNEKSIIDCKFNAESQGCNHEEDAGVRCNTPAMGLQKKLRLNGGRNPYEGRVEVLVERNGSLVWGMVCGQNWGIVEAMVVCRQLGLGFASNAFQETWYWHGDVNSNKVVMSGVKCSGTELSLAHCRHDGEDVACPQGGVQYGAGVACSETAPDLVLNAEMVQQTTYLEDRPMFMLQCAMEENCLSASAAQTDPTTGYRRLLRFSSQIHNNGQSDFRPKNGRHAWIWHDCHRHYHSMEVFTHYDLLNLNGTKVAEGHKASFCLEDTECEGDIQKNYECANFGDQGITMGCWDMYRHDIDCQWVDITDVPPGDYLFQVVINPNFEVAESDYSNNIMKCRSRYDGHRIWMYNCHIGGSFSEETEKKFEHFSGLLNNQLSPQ

Lysyl oxidase homolog 2 [2] = target: T2, Lysyl oxidase homolog 2 (Mus musculus, UniProt P58022); assay: Inhibition of full length recombinant mouse LOXL2 expressed in CHO cells assessed as reduction in H2O2 production using DAP as substrate preincubated for 2 hrs followed by substrate addition measured every 2 minutes for 50 minutes in presence of BSA by Amplex red dye based fluorescence assay; type: cell-based
T2 sequence (P58022 whole entry): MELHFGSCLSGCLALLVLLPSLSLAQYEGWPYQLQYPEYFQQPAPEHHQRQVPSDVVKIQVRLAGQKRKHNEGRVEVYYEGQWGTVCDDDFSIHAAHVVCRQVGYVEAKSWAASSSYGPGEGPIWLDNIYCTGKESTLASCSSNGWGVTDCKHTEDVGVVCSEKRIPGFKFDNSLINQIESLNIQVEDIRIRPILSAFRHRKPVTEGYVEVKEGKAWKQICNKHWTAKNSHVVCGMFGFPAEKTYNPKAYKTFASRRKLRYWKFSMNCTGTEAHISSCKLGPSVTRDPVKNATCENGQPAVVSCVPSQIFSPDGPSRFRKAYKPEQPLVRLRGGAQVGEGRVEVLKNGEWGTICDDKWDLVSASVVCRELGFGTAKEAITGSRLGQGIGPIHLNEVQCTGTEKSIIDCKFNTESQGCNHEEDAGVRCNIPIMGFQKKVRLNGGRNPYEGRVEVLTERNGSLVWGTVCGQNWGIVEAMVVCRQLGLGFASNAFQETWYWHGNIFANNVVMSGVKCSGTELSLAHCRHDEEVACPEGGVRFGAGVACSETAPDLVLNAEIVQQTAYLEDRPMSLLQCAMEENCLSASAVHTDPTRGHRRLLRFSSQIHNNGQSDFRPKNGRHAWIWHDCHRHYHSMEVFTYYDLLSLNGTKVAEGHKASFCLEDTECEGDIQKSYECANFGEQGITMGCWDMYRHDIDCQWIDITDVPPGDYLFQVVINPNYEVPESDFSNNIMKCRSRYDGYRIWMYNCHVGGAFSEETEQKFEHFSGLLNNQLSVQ
In short: (§1)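 Rodent LOXL2 is tested under the same conditions as the BSA-supplemented assay: conditioned media plus BSA, with DAP as substrate and Amplex Red detection of H2O2. Species are mouse and rat. IC50 is the geometric mean x/÷ geometric standard deviation from 3 determinations.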

Lysyl oxidase homolog 2 [3] = target: T3, Lysyl oxidase homolog 2 (Rattus norvegicus, UniProt B5DF27); assay: Inhibition of full length recombinant rat LOXL2 expressed in CHO cells assessed as reduction in H2O2 production using DAP as substrate preincubated for 2 hrs followed by substrate addition measured every 2 minutes for 50 minutes in presence of BSA by Amplex red dye based fluorescence assay; in short: as §1
T3 sequence (B5DF27 whole entry): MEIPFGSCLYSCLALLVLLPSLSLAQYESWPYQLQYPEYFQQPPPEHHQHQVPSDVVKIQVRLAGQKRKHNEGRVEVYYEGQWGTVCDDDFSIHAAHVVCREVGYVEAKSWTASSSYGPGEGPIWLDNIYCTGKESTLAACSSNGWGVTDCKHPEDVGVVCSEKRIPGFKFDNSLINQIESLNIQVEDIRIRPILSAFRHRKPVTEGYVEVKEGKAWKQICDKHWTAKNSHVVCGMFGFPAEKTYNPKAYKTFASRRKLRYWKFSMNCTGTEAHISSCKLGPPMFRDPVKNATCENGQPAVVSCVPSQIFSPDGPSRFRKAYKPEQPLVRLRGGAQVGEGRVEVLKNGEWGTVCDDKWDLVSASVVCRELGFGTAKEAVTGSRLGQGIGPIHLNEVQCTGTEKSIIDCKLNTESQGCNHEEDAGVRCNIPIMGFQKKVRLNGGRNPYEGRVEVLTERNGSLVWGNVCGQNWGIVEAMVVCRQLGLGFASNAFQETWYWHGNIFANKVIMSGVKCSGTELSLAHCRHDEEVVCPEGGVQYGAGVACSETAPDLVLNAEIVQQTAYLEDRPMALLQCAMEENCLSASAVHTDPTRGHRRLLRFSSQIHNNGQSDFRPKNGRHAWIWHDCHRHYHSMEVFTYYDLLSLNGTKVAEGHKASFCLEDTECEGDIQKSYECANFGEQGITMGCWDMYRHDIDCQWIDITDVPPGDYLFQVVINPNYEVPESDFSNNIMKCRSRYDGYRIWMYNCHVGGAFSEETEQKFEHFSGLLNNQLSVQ

Lysyl oxidase homolog 2 [4] = target: T1, Lysyl oxidase homolog 2; assay: Inhibition of full length recombinant human LOXL2 expressed in CHO cells assessed as reduction in H2O2 production using DAP as substrate preincubated for 2 hrs followed by substrate addition measured every 2 minutes for 50 minutes in presence of BSA by Amplex red dye based fluorescence assay
In short: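 Serum-free concentrated conditioned medium from CHO cells stably expressing human LOXL2, supplemented with BSA. Compounds preincubated for 2 h (the screening preincubation time). Substrate was 1,5-diaminopentane, and the H2O2 formed was detected with Amplex Red. IC50 given as geometric mean x/÷ geometric SD over N determinations.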

Protein-lysine 6-oxidase = target: T4, Protein-lysine 6-oxidase (Homo sapiens, UniProt P28300); assay: Inhibition of full length recombinant human LOX expressed in HEK cells assessed as reduction in H2O2 production using DAP as substrate preincubated for 2 hrs followed by substrate addition measured every 2 minutes for 50 minutes in presence of BSA by Amplex red dye based fluorescence assay
T4 sequence (P28300 whole entry): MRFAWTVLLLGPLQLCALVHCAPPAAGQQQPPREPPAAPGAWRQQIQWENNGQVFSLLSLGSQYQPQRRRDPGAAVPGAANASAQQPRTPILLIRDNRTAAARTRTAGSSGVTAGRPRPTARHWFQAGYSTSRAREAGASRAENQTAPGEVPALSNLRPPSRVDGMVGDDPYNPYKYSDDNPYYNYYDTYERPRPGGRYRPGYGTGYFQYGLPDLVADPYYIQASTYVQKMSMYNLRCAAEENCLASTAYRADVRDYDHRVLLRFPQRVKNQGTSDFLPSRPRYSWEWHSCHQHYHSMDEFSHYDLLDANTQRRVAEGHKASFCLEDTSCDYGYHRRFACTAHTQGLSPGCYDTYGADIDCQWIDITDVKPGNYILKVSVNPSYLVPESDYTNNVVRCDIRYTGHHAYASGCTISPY
In short: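 Enzyme source: serum-free conditioned media from HEK cells stably expressing human LOX, with BSA added to give measurable activity. Activity is measured as H2O2 from oxidative deamination of 1,5-diaminopentane (DAP), read by Amplex Red. IC50 is given as geometric mean x/÷ geometric standard deviation, with N-values reported.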

Lysyl oxidase homolog 2 [5] = target: T1, Lysyl oxidase homolog 2; assay: Inhibition of full length recombinant human LOXL2 expressed in CHO cells assessed as reduction in H2O2 production using DAP as substrate preincubated for 15 mins followed by substrate addition measured every 2 minutes for 50 minutes by Amplex red dye based fluorescence assay
In short: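 Enzyme source: serum-free concentrated conditioned medium from CHO cells stably expressing human LOXL2. Inhibitor preincubated with enzyme for 15 min, then 1,5-diaminopentane (DAP) added. H2O2 from oxidative deamination read by Amplex Red. IC50 reported as geometric mean x/÷ geometric SD, with N given.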

Row | IC50 (Lysyl oxidase homolog 2 [1]) [nM] | SMILES | also measured
1 | 385 | NCc1ccnc(F)c1 | 
2 | 321 | NCc1ccnc(-c2cccnc2)c1 | 
3 | 3620 | COC(=O)c1ccc(CN)cc1 | 
4 | 4970 | N=C(N)c1cccc(CN)c1 | 
5 | 1110 | N=C(N)c1ccc(CN)cc1 | 
6 | 47000 | NCc1ccc(N)cc1 | 
7 | 26000 | NCc1ccc(F)cc1 | 
8 | 64700 | NCc1ccccc1 [BENZYLAMINE] | 
9 | 3540 | COC(=O)c1cccc(CN)c1 | 
10 | 1220 | NCc1ccncc1 | 
11 | 670 | N#Cc1ccc(CN)cc1 | 

Continued, molecule first:

Row | SMILES | IC50 (Lysyl oxidase homolog 2 [1]) [nM] | also measured
12 | NCCc1ccncc1 | 8210 | 
13 | NCc1cc(-c2cccnc2)ncc1C(F)(F)F | > 31000 | 
14 | N[C@@H]1C[C@H]1c1ccccc1.N[C@H]1C[C@@H]1c1ccccc1 [TRANYLCYPROMINE] | > 100000 | 
15 | NCc1ccnc2ccccc12 | 6040 | 
16 | NCc1ccc(-c2nccs2)cc1 | 902 | 
17 | N#CCCN | 66 | IC50 (Lysyl oxidase homolog 2 [2]): 128 nM; IC50 (Lysyl oxidase homolog 2 [3]): 127 nM; IC50 (Lysyl oxidase homolog 2 [4]): 83 nM; IC50 (Protein-lysine 6-oxidase): 550 nM; IC50 (Lysyl oxidase homolog 2 [5]): 243 nM
18 | CNCc1ccc(C#N)cc1 | > 100000 | 
19 | NCc1ccc([N+](=O)[O-])cc1 | 719 | 
20 | NCc1ccnc(-n2ccnc2)c1 | 203 | 
21 | NCCc1ccccc1 [PHENETHYLAMINE] | 60100 | 
22 | NCc1ccncc1F | 431 | 
